Assay outcomes as filed in PubChem.
MLL AF4-AF9 inh: inhibitors of human MLL-AF4/AF9 interaction | P42568 | AlphaScreen, biotin-AF4 peptide binding to FLAG-AF9 | inhibition, % at 10 µM | 0.47% of 350,000 active | AID 651704;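 active = every replicate reaching a set inhibition limit, whatever the replicate mean, cut at about 25% in these data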;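 note: 0% = plate neutral control median and 100% = total signal loss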
Target sequence (P42568 whole entry, looked up): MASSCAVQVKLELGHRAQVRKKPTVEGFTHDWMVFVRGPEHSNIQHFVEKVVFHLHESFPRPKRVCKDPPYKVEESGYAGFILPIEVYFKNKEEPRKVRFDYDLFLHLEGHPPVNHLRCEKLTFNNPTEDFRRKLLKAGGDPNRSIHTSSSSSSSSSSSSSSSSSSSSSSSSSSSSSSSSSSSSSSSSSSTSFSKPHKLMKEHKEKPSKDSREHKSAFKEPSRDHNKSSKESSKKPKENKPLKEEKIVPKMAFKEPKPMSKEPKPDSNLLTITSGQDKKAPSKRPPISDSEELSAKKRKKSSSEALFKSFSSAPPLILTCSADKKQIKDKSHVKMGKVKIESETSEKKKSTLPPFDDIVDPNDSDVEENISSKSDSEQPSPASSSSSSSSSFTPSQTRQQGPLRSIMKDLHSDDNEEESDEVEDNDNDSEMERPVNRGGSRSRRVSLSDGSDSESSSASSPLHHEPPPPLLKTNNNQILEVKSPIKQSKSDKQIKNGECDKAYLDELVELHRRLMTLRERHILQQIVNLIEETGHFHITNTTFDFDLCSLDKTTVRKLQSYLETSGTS
Env fusion inh: inhibitors of HIV Env-mediated cell fusion; HeLa-JRFL Env/CEM21 cell fusion, luciferase; inhibition, % at 12.3 µM; 1.1% of 360,000 active;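 active = mean replicate inhibition score of at least 50 and every replicate individually at or above 50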;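 note: 0% = plate neutral controls and 100% = maraviroc near 300 nM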
FN deposit inh: fibronectin deposition inhibition | 0.086% of 350,000 active | inhibition, % at 12.6 µM | AH1F fibroblasts, Alexa488-fibronectin deposition fluorescence, overnight;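 active = mean inhibition across replicates of 30% or more, regardless of how many single replicates reach that level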;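 note: positive control wells lacked labelled fibronectin entirely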
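Material: AH1F fibroblasts assembling fluorescent fibronectin matrix; amount: 10000 AH1F cells/well; medium: DMEM, 2% serum; reagent: Alexa488-fibronectin, 24 nM final in well; dosing: single compound dose, delivered by pin transfer; incubation: 1 h adhesion, overnight exposure; detection: fluorescence after three HBSS washes, excitation 485 nm, emission 525 nm; measure: fibronectin deposition inhibition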
Glyco luc inh: blocks N-linked glycosylation in D54 reporter cells. D54 ERlucT glycosylation luciferase reporter, 24 h; percent of 100 nM tunicamycin response. AID 588692. 0.23% of 360,000 active. reporter increase, % at 12.5 µM;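 active = mean luciferase reporter signal, scaled so untreated is 0 and the glycosylation-blocking control 100, at or above a set limit in every replicate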;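 note: luciferase carries N-glycosylation sites so blocking glycosylation raises the light; 0% = median of neutral control wells and 100% = median of 100 nM tunicamycin wells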
EWS-Fli block: EWS/Fli transcriptional activity inhibition. A673 NR0B1-luciferase reporter, viability-normalised. inhibition, % at 12.6 µM. 0.67% of 350,000 active. AID 651661;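 active = mean inhibition of at least 50% after viability correction, with every replicate also passing that limit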;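 note: firefly luciferase signal divided by Alamar Blue viability fluorescence both relative to DMSO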
PAX8 reporter: PAX8 transcriptional activity inhibition; RMG-I TPO-luciferase reporter, SteadyGlo, 24 h; inhibition, % at 12.6 µM; 1.2% of 360,000 active; AID 652154;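 active = mean replicate inhibition at least 60% with every replicate also reaching 60%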;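 note: luciferase light reporting Pax8 driven TPO promoter activity; plate controls were median of neutral control wells for no effect and mitoxantrone controls for full effect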
The depositor's hits bear a star; / = not tested or not shown; + = active, no number; ! = repeats disagree; [ ] = remark or other dose. Hits are enriched below; roughly 2.5% of the tested compounds scored in any of these assays.

SMILES	MLL AF4-AF9 inh	Env fusion inh	FN deposit inh	Glyco luc inh	EWS-Fli block	PAX8 reporter
CCC(C)NC(=O)CCn1ccc2cc(S(=O)(=O)N3CCCC3)ccc21 (stereo not given)	-11.7	10.1	-2.1	-0.6	0.0	-2.4
C[C@@H]1CN([C@@H](C)CO)C(=O)c2cc(NC(=O)CCCCCC(=O)Nc3ccccc3N)ccc2O[C@@H]1CN(C)C(=O)Nc1ccc(C(F)(F)F)cc1	-1.9	/	-8.1	/	5.3	/
O=S(=O)(N(Cc1ccccc1)[C@@H](CO)Cc1ccccc1)N(Cc1ccccc1)[C@@H](CO)Cc1ccccc1	-4.2	70.6*	-3.1	-1.0	7.4	5.4
COc1cccc(CC(=O)n2nc(N)c3cc4ccc(OC)cc4nc32)c1	-6.6	-131.6	12.8	11.5	-33.3	42.6
CC(C)Cc1nnc(NC(=O)CSc2nc(N)cc(=O)[nH]2)s1	/	0.6	+	1.2	/	/
O=C1C(Cl)=C(N2CCCCCC2)C(=O)N1c1ccccc1	/	104.9*	0.2	-1.2	/	-3.3
C[C@@H]1CN([C@@H](C)CO)C(=O)c2cc(C#CCN(C)C)cnc2O[C@H]1CN(C)Cc1ccccn1	-0.7	-11.5[16.7 µM]	-2.9	/	-3.2	/
CCN(C(=O)C1CCN(c2nc(-c3ccc(OC)cc3)no2)CC1)c1ccc(OC)cc1	-0.6	59.9*	-5.1	-3.6	17.6	43.7
C[C@H](CO)N1C[C@H](C)[C@H](CN(C)S(=O)(=O)c2cccs2)Oc2ccc(NC(=O)Nc3ccccc3)cc2CC1=O	0.3	105.5*[16.7 µM]	/	/	-2.7	-11.3
COCCNc1c2c(nc3ccccc13)CCC2	2.8	-5.3	-3.5	1.6	6.2	12.3
O=C1C(Cl)=C(N2CCCCCC2)C(=O)N1c1ccc(Br)cc1	10.9	-5.5	-21.1	-1.8	-10.8	14.9
CN(C)CCCNS(=O)(=O)c1ccc(N2CCC(c3ccc(Cl)cc3)=N2)cc1	/	-127.0	40.7*	/	/	52.5
O=C(c1ccc(Cl)c([N+](=O)[O-])c1)N1CCN(c2ccccn2)CC1	7.4	6.1	2.9	0.8	-15.1	17.4
O=C(CCl)Nc1cn(-c2ccccc2)nc1-c1ccc(F)cc1	3.0	4.9	-11.8	51.6*	32.6	-32.0
Cc1noc(C)c1NC(=O)N(C)C[C@@H]1Oc2ccc(NC(=O)C3CC3)cc2C(=O)N([C@@H](C)CO)C[C@@H]1C	-3.4	22.8[16.7 µM]	-8.1	/	-3.0	-31.9
Cc1cc2ccccn2c1C(=O)c1cccc([N+](=O)[O-])c1	1.1	2.6	4.3	-1.3	-6.1	5.3
C=C1CCN([C@@H](CC(C)C)C(=O)Nc2ccc(OC)cc2)S(=O)(=O)c2ccccc21	/	102.1*	7.5	-1.8	2.6	-1.8
N=c1n(Cc2ccccc2)c2ccccc2n1CC(O)COc1ccc(Cl)cc1Cl (stereo not given)	17.2	25.8	/	-22.8	61.5*	93.4*
C[C@@H]1CN([C@@H](C)CO)C(=O)c2c(c3ccccc3n2C)-c2ccccc2CO[C@@H]1CN(C)Cc1ccccc1C(F)(F)F	-9.9	/	-18.4	/	30.3	52.0
COc1ccc(CN(C)C[C@@H]2OCCCC[C@H](C)Oc3ccc(NC(=O)Nc4cccc5ccccc45)cc3C(=O)N([C@@H](C)CO)C[C@@H]2C)cc1	-2.8	24.0[16.7 µM]	/	/	65.2*	6.8
O=C1C(Cl)=C(NCCc2ccccc2)C(=O)c2ccccc21	-5.2	6.4	22.4	2.2	-14.3	-13.4
C=CC[C@H](CC(=O)N(CCO)Cc1ccccc1)C(=O)NC[C@@H](OC(=O)[C@@H](CC=C)Cc1ccc(F)cc1)c1ccccc1	-0.8	-124.3	6.4	-2.7	2.4	43.8
O=C(NCC1CCCO1)C(c1ccncc1)N(Cc1cccs1)C(=O)Cn1nnc(-c2ccc(F)cc2)n1 (stereo not given)	-0.1	-12.9	6.8	6.8	16.1	24.2
Cc1n[nH]c(C)c1CCC(=O)N/N=C/c1c(C)[nH]c2ccccc12	2.2	16.7	3.8	4.1	27.0	85.1*
Cc1noc(C)c1NC(=O)N(C)C[C@H]1OCCCC[C@H](C)Oc2ccc(NS(=O)(=O)c3cn(C)cn3)cc2C(=O)N([C@@H](C)CO)C[C@H]1C	/	-17.7[16.7 µM]	/	/	-7.5	-4.1
SMILES	MLL AF4-AF9 inh	Env fusion inh	FN deposit inh	Glyco luc inh	EWS-Fli block	PAX8 reporter
CCCNC(=O)N1CC2(CCN(C(=O)c3ccncc3)CC2)c2c([nH]c3cc(OC)ccc23)[C@@H]1CO	-0.6	0.4[16.7 µM]	/	/	-12.9	/
COc1ccccc1CC(NC(C)=O)C(=O)N1CCN(C(=O)c2cccs2)CC1 (stereo not given)	/	/	/	-0.2	/	/
COc1ccc(S(=O)(=O)N2CCCCC2C)cc1 (stereo not given)	29.1*	-1.7	2.4	-0.7	-43.5	8.6
CCNC(=O)C[C@@H]1CC[C@@H]2[C@H](COC[C@@H](O)CN2C(=O)c2ccccn2)O1	-0.1	64.7*[16.7 µM]	-8.4	/	3.7	-9.4
CCN(CC)CCN(C)Cc1nc(C(c2ccccc2)c2ccccc2)no1	4.0	1.3	18.1	-0.5	25.7	15.4
O=C(CN1CCN(c2ncc(C(F)(F)F)cc2Cl)CC1)N1CCN(c2ncc(C(F)(F)F)cc2Cl)CC1	/	94.7*	-17.2	2.9	/	/
CC=Cc1ccc2n(c1=O)C[C@@H]1[C@@H](CO)[C@H](C(=O)NCC3CC3)N(C(C)=O)[C@H]21 (mixture of isomers)	-1.8	/	/	/	1.6	/
C[C@@H]1CN([C@@H](C)CO)C(=O)c2cc(NS(=O)(=O)c3ccc(Cl)cc3)ccc2O[C@@H](C)CCCCO[C@H]1CN(C)C	-1.8	-12.2[16.7 µM]	/	/	-2.1	80.1*
COC(=O)C1=C(C(=O)OC)[C@]2([C@@H]3CC=CCN[C@@H](Cc4ccccc4)C(=O)N3Cc3ccccc3)C=C[C@H]1O2	2.8	73.3*	-1.3	-9.5	8.0	11.6
C=C1c2cccc(O)c2C(=O)C2C(=O)[C@]3(O)C(=O)C(C(N)=O)C(=O)[C@@H](N(C)C)[C@@H]3[C@@H](O)[C@H]12 (stereo not given in full)	3.5	59.8*	/	2.1	-7.8	11.0
Oc1cccc(-c2nc3ccccc3s2)c1	/	/	/	-10.3	/	/
O=C(O)CCSc1nnc(-c2ccc3c(c2)OCO3)o1	/	69.1*	/	-0.4	/	18.3
